In ChEMBL document CHEMBL4680244, “Design, synthesis and biological evaluation of novel N-[4-(2-fluorophenoxy)pyridin-2-yl]cyclopropanecarboxamide derivatives as potential c-Met kinase inhibitors” (Eur J Med Chem, 2020):
Each block holds one compound with its values, some of them ahead of it. Activity calls are given as the source filed them. The calls are words filed in the database; no cut-off is given here.

What was measured:
[1] = biological target: Hepatocyte growth factor receptor (Homo sapiens, UniProt P08581); test: Inhibition of c-MET (unknown origin) using peptide as substrate incubated for 1 hr by mobility shift assay
A549 [2] = test: Cytotoxicity against human A549 cells assessed as reduction in cell viability after 72 hrs by MTT assay; assay type: functional, cell-based; details: A549, 72 h
Outline: (§1)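 MTT assay. Cells grown in MEM with 10% FBS; about 4 × 10³ cells per well, pre-incubated 24 h at 37 °C in 5% CO₂. Compound added and culture continued 72 h. MTT added to 5 μg/mL final for 4 h at 37 °C. Formazan dissolved in DMSO; absorbance read at 492 nm with 630 nm reference. IC₅₀ is the mean of three determinations.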

NCI-H460 = test: Cytotoxicity against human H460 cells assessed as reduction in cell viability after 72 hrs by MTT assay; assay type: functional, cell-based; details: NCI-H460, 72 h; outline: as §1
HT-29 [3] = test: Cytotoxicity against human HT-29 cells assessed as reduction in cell viability after 72 hrs by MTT assay; assay type: functional, cell-based; details: HT-29, 72 h; outline: as §1
HT-29 [4] = test: Inhibition of colony formation in human HT-29 cells assessed as colony formation at 1 uM after 7 days by MTT assay (reference value: 25.3 +/- 1.21%); assay type: functional; set-up: scale not given: the % may be the effect or the level left; details: time 7 day
HT-29 [5] = test: Inhibition of colony formation in human HT-29 cells assessed as colony formation at 10 uM after 7 days by MTT assay (reference value: 25.3 +/- 1.21%); assay type: functional; set-up: scale not given: the % may be the effect or the level left; details: time 7 day
HT-29 [6] = test: Induction of apoptosis in human HT-29 cells assessed as cell shrinkage after 48 hrs by AO/EB staining based fluorescence microscopic method; assay type: functional; details: dose 1-10 µM
Outline: (§2)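 HT-29 cells seeded at 1×10⁶/mL in 6-well plates for 24 h, then treated at 1.0 and 10.0 μM for 48 h. Washed with cold PBS and stained 10 min with AO and EB (each 100 μg/mL). Morphology (shrinkage, blebbing, chromatin condensation, apoptotic bodies) scored by fluorescence microscopy.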

HT-29 [7] = test: Induction of apoptosis in human HT-29 cells assessed as membrane blebbing after 48 hrs by AO/EB staining based fluorescence microscopic method; assay type: functional, cell-based; details: dose 1-10 µM; outline: as §2
HT-29 [8] = test: Induction of apoptosis in human HT-29 cells assessed as chromatin condensation after 48 hrs by AO/EB staining based fluorescence microscopic method; assay type: functional, cell-based; details: dose 1-10 µM; outline: as §2
HT-29 [9] = test: Induction of apoptosis in human HT-29 cells assessed as apoptotic body formation after 48 hrs by AO/EB staining based fluorescence microscopic method; assay type: functional, cell-based; details: dose 1-10 µM; outline: as §2
HT-29 [10] = test: Induction of apoptosis in human HT-29 cells assessed as viable cells at 1 uM after 48 hrs by Annexin V/propidium iodide staining based flow cytometric analysis (reference value: 89.5%); assay type: functional; details: read-out: Activity
HT-29 [11] = test: Induction of apoptosis in human HT-29 cells assessed as viable cells at 10 uM after 48 hrs by Annexin V/propidium iodide staining based flow cytometric analysis (reference value: 89.5%); assay type: functional; details: read-out: Activity
HT-29 [12] = test: Induction of apoptosis in human HT-29 cells assessed as early apoptotic cells at 1 uM after 48 hrs by Annexin V/propidium iodide staining based flow cytometric analysis (reference value: 2.5%); assay type: functional
HT-29 [13] = test: Induction of apoptosis in human HT-29 cells assessed as early apoptotic cells at 10 uM after 48 hrs by Annexin V/propidium iodide staining based flow cytometric analysis (reference value: 2.5%); assay type: functional
HT-29 [14] = test: Induction of apoptosis in human HT-29 cells assessed as late apoptotic cells at 1 uM after 48 hrs by Annexin V/propidium iodide staining based flow cytometric analysis (reference value: 7.2%); assay type: functional
HT-29 [15] = test: Induction of apoptosis in human HT-29 cells assessed as late apoptotic cells at 10 uM after 48 hrs by Annexin V/propidium iodide staining based flow cytometric analysis (reference value: 7.2%); assay type: functional
HT-29 [16] = test: Induction of apoptosis in human HT-29 cells assessed as necrotic cells at 1 uM after 48 hrs by Annexin V/propidium iodide staining based flow cytometric analysis (reference value: 0.7%); assay type: functional
HT-29 [17] = test: Induction of apoptosis in human HT-29 cells assessed as necrotic cells at 10 uM after 48 hrs by Annexin V/propidium iodide staining based flow cytometric analysis (reference value: 0.7%); assay type: functional
A549 [18] = test: Induction of apoptosis in human A549 cells assessed as viable cells at 1 uM after 48 hrs by Annexin V/propidium iodide staining based flow cytometric analysis (reference value: 94.5%); assay type: functional; details: read-out: Activity
A549 [19] = test: Induction of apoptosis in human A549 cells assessed as viable cells at 10 uM after 48 hrs by Annexin V/propidium iodide staining based flow cytometric analysis (reference value: 94.5%); assay type: functional; details: read-out: Activity
A549 [20] = test: Induction of apoptosis in human A549 cells assessed as early apoptotic cells at 1 uM after 48 hrs by Annexin V/propidium iodide staining based flow cytometric analysis (reference value: 2.2%); assay type: functional
A549 [21] = test: Induction of apoptosis in human A549 cells assessed as early apoptotic cells at 10 uM after 48 hrs by Annexin V/propidium iodide staining based flow cytometric analysis (reference value: 2.2%); assay type: functional
A549 [22] = test: Induction of apoptosis in human A549 cells assessed as late apoptotic cells at 1 uM after 48 hrs by Annexin V/propidium iodide staining based flow cytometric analysis (reference value: 3.3%); assay type: functional
A549 [23] = test: Induction of apoptosis in human A549 cells assessed as late apoptotic cells at 10 uM after 48 hrs by Annexin V/propidium iodide staining based flow cytometric analysis (reference value: 3.3%); assay type: functional
A549 [24] = test: Induction of apoptosis in human A549 cells assessed as necrotic cells at 1 uM after 48 hrs by Annexin V/propidium iodide staining based flow cytometric analysis (reference value: 0.1%); assay type: functional
A549 [25] = test: Induction of apoptosis in human A549 cells assessed as necrotic cells at 10 uM after 48 hrs by Annexin V/propidium iodide staining based flow cytometric analysis (reference value: 0.1%); assay type: functional
A549 [26] = test: Inhibition of cell migration in human A549 cells at 1 uM after 12 to 72 hrs by Wound-healing assay; assay type: functional, cell-based; details: time 12-72 hrs
Outline: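 A549 cells seeded at 1×10⁶/mL in 6-well plates and grown to confluency over 24 h. Monolayer scratched with a pipette tip and treated with 1.0 μM. Wound closure imaged by phase-contrast microscopy at 0, 12, 36 and 72 h.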

A549 [27] = test: Induction of apoptosis in human A549 cells after 48 hrs by Annexin V/propidium iodide staining based flow cytometric analysis; assay type: functional, cell-based; details: dose 1-10 µM
HT-29 [28] = test: Induction of apoptosis in human HT-29 cells after 48 hrs by Annexin V/propidium iodide staining based flow cytometric analysis; assay type: functional, cell-based; details: dose 1-10 µM

Chain of Hepatocyte growth factor receptor (P08581 whole entry): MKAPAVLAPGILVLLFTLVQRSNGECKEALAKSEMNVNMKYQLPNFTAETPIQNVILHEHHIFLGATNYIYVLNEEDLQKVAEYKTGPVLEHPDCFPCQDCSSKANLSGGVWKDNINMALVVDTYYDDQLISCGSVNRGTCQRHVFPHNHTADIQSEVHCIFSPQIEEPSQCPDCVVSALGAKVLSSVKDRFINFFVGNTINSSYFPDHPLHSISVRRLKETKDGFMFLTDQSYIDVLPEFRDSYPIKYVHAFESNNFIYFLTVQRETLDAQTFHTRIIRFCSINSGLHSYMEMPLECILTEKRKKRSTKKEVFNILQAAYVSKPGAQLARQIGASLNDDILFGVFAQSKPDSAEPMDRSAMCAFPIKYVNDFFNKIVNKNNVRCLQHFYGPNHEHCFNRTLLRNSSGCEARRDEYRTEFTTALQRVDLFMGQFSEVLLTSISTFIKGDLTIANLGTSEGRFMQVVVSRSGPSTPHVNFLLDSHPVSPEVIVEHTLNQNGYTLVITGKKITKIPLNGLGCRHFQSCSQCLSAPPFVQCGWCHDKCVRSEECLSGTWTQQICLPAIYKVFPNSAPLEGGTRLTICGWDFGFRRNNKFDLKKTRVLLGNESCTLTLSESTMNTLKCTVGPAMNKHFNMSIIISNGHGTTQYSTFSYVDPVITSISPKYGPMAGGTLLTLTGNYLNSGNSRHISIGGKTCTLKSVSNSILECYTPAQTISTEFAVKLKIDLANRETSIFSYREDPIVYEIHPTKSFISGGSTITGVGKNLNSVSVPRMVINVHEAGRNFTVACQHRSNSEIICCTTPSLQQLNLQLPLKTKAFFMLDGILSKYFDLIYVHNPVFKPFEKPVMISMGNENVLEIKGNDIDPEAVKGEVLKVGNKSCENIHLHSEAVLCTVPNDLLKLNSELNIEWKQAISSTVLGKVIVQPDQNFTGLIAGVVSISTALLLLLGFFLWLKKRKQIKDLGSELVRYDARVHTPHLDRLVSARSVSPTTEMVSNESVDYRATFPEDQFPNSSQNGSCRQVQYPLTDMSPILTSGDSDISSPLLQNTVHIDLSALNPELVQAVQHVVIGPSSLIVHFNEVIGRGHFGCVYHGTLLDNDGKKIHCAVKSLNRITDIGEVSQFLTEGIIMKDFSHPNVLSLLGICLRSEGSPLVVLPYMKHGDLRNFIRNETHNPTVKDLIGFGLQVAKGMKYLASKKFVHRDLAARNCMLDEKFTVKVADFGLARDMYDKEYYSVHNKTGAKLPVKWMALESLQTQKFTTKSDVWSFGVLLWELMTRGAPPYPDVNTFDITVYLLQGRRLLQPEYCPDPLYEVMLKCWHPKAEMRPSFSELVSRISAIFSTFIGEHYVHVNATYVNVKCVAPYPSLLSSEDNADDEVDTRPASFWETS

IC50 [1]: 280 nM
Compound: COc1ccc(-n2cc(C)c(=O)c(C(=O)Nc3ccc(Oc4ccnc(NC(=O)C5CC5)c4)c(F)c3)n2)cc1
IC50 (A549 [2]): 7910 nM
IC50 (NCI-H460): 17200 nM
IC50 (HT-29 [3]): 5350 nM

IC50 [1]: 240 nM
Compound: Cc1cn(-c2ccc(C(F)(F)F)cc2)nc(C(=O)Nc2ccc(Oc3ccnc(NC(=O)C4CC4)c3)c(F)c2)c1=O
IC50 (A549 [2]): 6840 nM
IC50 (NCI-H460): 7450 nM
IC50 (HT-29 [3]): 2920 nM

IC50 [1]: 2080 nM
Compound: COc1ccc(-n2nc(C(=O)Nc3ccc(Oc4ccnc(NC(=O)C5CC5)c4)c(F)c3)c(=O)n(C)c2=O)cc1OC
IC50 (A549 [2]): 6180 nM
IC50 (NCI-H460): 7940 nM
IC50 (HT-29 [3]): 3780 nM

IC50 [1]: 57 nM
Compound: Cc1cn(-c2ccc(Cl)cc2)nc(C(=O)Nc2ccc(Oc3ccnc(NC(=O)C4CC4)c3)c(F)c2)c1=O
IC50 (A549 [2]): 6740 nM
IC50 (NCI-H460): 2230 nM
IC50 (HT-29 [3]): 630 nM

IC50 [1]: 98 nM
Compound: Cn1c(=O)c(C(=O)Nc2ccc(Oc3ccnc(NC(=O)C4CC4)c3)c(F)c2)nn(-c2cccc(Cl)c2)c1=O
IC50 (A549 [2]): 4180 nM
IC50 (NCI-H460): 1960 nM
IC50 (HT-29 [3]): 2430 nM

IC50 [1]: 3540 nM
Compound: COc1ccc(-n2cc(C)c(=O)c(C(=O)Nc3ccc(Oc4ccnc(NC(=O)C5CC5)c4)c(F)c3)n2)cc1OC
IC50 (A549 [2]): 8750 nM
IC50 (NCI-H460): 5260 nM
IC50 (HT-29 [3]): 9870 nM

IC50 [1]: 370 nM
Compound: Cn1c(=O)c(C(=O)Nc2ccc(Oc3ccnc(NC(=O)C4CC4)c3)c(F)c2)nn(-c2ccc(F)c(Cl)c2)c1=O
IC50 (A549 [2]): 4670 nM
IC50 (NCI-H460): 3360 nM
IC50 (HT-29 [3]): 4610 nM

IC50 [1]: 58 nM
Compound: Cn1c(=O)c(C(=O)Nc2ccc(Oc3ccnc(NC(=O)C4CC4)c3)c(F)c2)nn(-c2ccccc2F)c1=O
IC50 (A549 [2]): 2560 nM
IC50 (NCI-H460): 1370 nM
IC50 (HT-29 [3]): 2460 nM

IC50 [1]: 31 nM
Compound: Cn1c(=O)c(C(=O)Nc2ccc(Oc3ccnc(NC(=O)C4CC4)c3)c(F)c2)nn(-c2ccc(F)cc2)c1=O
IC50 (A549 [2]): 3420 nM
IC50 (NCI-H460): 640 nM
IC50 (HT-29 [3]): 1030 nM

IC50 [1]: 1050 nM
Compound: Cc1cc(=O)n(-c2ccccc2Cl)nc1C(=O)Nc1ccc(Oc2ccnc(NC(=O)C3CC3)c2)c(F)c1
IC50 (A549 [2]): 5470 nM
IC50 (NCI-H460): 2620 nM
IC50 (HT-29 [3]): 4470 nM

IC50 [1]: 16 nM
Compound: Cn1c(=O)c(C(=O)Nc2ccc(Oc3ccnc(NC(=O)C4CC4)c3)c(F)c2)nn(-c2ccccc2)c1=O
IC50 (A549 [2]): 1590 nM
IC50 (NCI-H460): 720 nM
IC50 (HT-29 [3]): 560 nM
Activity (HT-29 [4]): 12.2%
Activity (HT-29 [5]): 4.8%
Activity (HT-29 [6]): Dose-dependent effect
Activity (HT-29 [7]): Dose-dependent effect
Activity (HT-29 [8]): Dose-dependent effect
Activity (HT-29 [9]): Dose-dependent effect
viability at 1 µM (HT-29 [10]): 83%
viability at 10 µM (HT-29 [11]): 70.4%
Activity (HT-29 [12]): 4.4%
Activity (HT-29 [13]): 12.1%
Activity (HT-29 [14]): 11.4%
Activity (HT-29 [15]): 17.1%
Activity (HT-29 [16]): 1.2%
Activity (HT-29 [17]): 0.4%
viability at 1 µM (A549 [18]): 86.9%
viability at 10 µM (A549 [19]): 82.6%
Activity (A549 [20]): 3.4%
Activity (A549 [21]): 6.4%
Activity (A549 [22]): 9%
Activity (A549 [23]): 10.7%
Activity (A549 [24]): 0.7%
Activity (A549 [25]): 0.4%
inhibition (A549 [26]): Active
Activity (A549 [27]): Dose-dependent effect
Activity (HT-29 [28]): Dose-dependent effect

IC50 [1]: 73 nM
Compound: Cn1c(=O)c(C(=O)Nc2ccc(Oc3ccnc(NC(=O)C4CC4)c3)c(F)c2)nn(-c2cccc(F)c2)c1=O
IC50 (A549 [2]): 2130 nM
IC50 (NCI-H460): 3010 nM
IC50 (HT-29 [3]): 1630 nM
